In the library only some 29% were active in any assay of this set; here they are far more common.
CYP2C19 inhib – blocks human cytochrome P450 2C19 | CYP2C19 Supersomes, luciferin-H EGE luminescence, 30 min | inhibition, % at 5 µM | 96,000 compounds, 21% hits;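 active means CYP2C19 inhibition above a set limit at 5 µM in the primary screen, cut at about 50% in these data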;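 further: plate controls were negative control wells for no effect and 2.5 mM tranylcypromine positive control for full effect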
Target sequence (P33261 whole entry, looked up): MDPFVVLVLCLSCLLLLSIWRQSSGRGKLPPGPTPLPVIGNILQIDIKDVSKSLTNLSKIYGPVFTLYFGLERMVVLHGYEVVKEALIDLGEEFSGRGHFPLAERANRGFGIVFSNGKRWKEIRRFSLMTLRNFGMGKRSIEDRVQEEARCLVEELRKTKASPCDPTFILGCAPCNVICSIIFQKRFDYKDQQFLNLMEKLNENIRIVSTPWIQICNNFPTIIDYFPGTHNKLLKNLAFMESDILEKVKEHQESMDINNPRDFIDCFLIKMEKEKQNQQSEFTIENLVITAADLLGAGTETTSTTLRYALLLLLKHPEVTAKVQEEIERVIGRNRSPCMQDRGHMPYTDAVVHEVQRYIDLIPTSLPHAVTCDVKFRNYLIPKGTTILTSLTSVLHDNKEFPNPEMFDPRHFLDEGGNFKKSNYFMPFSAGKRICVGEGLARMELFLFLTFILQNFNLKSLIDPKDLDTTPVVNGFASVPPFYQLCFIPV
tolC growth inh – E. coli tolC mutant growth inhibition; E. coli BW25113 tolC mutant growth, OD615; growth inhibition, % at 10 µM (by protocol); 65,000 compounds, 2.2% hits; AID 573;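 active means growth inhibition at or above a cutoff equal to the mean over every tested compound plus 3 SD, cut at about 60% in these data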;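 further: growth measured after 20 h incubation at 37 °C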
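Material: E. coli BW25113 ΔtolC::kan, tolC deletion mutant strain. Measure: percent growth inhibition. Schedule: 37 °C, 20 h exposure. Doses: single-point testing at 10 µM. Signal: A615 absorbance measurement. Buffer or medium: kanamycin-containing LB broth (50 µg/mL).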
E coli WT exp – growth inhibitors of E. coli BW25113 wild type; OD600 absorbance; growth inhibition, % at 100 µM; 98,000 compounds, 0.15% hits; AID 710;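 active means growth inhibition above about 50% at one test dose, limit read from the data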;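 further: growth measured after 20 h incubation at 37 °C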
CYP2C9 act – CYP2C9 (human) activation; P11712; recombinant CYP2C9, luciferin-H conversion, luminescence; stronger effect = higher value; factor 1 = untreated enzyme, 0 = blocked; activation factor at 5 µM; 96,000 compounds, 1.4% hits; AID 1024;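 active means activation factor of 2 or more for CYP2C9 at a 5 µM dose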;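 further: 0 = sulfaphenazole-blocked wells and 1 = vehicle-only wells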
CYP2C9 inhib – inhibitors of human CYP2C9 | inhibition, % at 5 µM | P11712 | AID 777 | CYP2C9 Supersomes, luciferin-H conversion, luminescence | 96,000 compounds, 20% hits;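 active means blocking of liver enzyme CYP2C9 beyond about 50% at 5 µM, limit read from the data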
CYP2C19 activ – activators of human cytochrome P450 2C19 | P33261 | 96,000 tested, under 10 active | recombinant CYP2C19, luciferin-H EGE luminescence; stronger effect = higher value; 0 = fully inhibited enzyme, 1 = untreated enzyme | activation factor at 5 µM | AID 1025;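 active means activation factor of at least 2 at 5 µM in the primary screen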;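 further: 0 = wells with 2.5 mM tranylcypromine and 1 = vehicle-only wells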
Starred values were filed as active, the others as inactive; / = not tested or not shown.

SMILES	CYP2C19 inhib	tolC growth inh	E coli WT exp	CYP2C9 act	CYP2C9 inhib	CYP2C19 activ
CC(C)C(OC(=O)c1ccco1)C(=O)NCc1cccs1 (stereo not drawn)	69*	2	7	0.6	35	0.3
CCCNC(=O)NC(=O)CSc1nnc(C)n1N	-9	/	-1	1.2	-24	1.1
Cc1ccc(C(=O)NCc2ccco2)cc1[N+](=O)[O-]	21	/	3	1.1	-11	0.8
O=C1NC2(CCCC2)N=C1c1ccc(Cl)cc1	84*	-4	0	0.8	20	0.2
CC(C)(C)OC(=O)NCCc1nnc(SCC(N)=O)o1	-13	1	-3	1.1	-12	1.1
CCOc1ccccc1-c1nn2c(Cc3ccccc3)nnc2s1	54*	99*	-9	1.1	-7	0.5
Cc1ccc2c(c1)CCCN2C(=O)c1cc2ccccc2oc1=O	41	/	0	2.8*	-176	0.6
COc1ccc2nc(NC(=O)CNS(=O)(=O)c3cccs3)sc2c1	64*	/	-3	0.9	7	0.4
CS(=O)(=O)NCc1csc(-c2ccccc2)n1	5	-22	2	0.9	7	0.9
Oc1c(C(Nc2nc3ccccc3s2)c2ccco2)ccc2cccnc12 (stereo not drawn)	34	1	15	0.3	73*	0.7
CCCc1nc2c(C)ccc(C)c2c(N)c1CC	9	/	7	0.7	34	0.9
O=S(=O)(N1CCCCC1)N1CCN(c2ccc(F)cc2)CC1	58*	13	-2	0.6	44	0.4
Cc1ccnc(NS(=O)(=O)c2ccc(N=CC3=C(O)CC(C)(C)CC3=O)cc2)n1	-19	-31	14	1.2	-24	1.2
CCOc1ccc2c(c1)c1nnc(SCC3CCCO3)nc1n2C (stereo not drawn)	47	18	-10	0.5	48	0.5
CCOC(=O)C1CCN(S(=O)(=O)c2cc(Br)cc3c2N(C(C)=O)C(C)C3)CC1 (stereo not drawn)	93*	19	-1	0.2	79*	0.1
COc1ccc(C2C3=C(CCCC3=O)Nc3c(-c4ccccc4)c(C)nn32)cc1 (stereo not drawn)	71*	/	-6	0.6	35	0.3
COc1cc(S(=O)(=O)NCC2CCCO2)ccc1Br (stereo not drawn)	36	/	0	2.6*	-160	0.6
CN=C(NC#N)SCC(=O)c1ccc(Cl)cc1Cl	82*	12	6	0	96*	0.2
O=C(CN1CCN(S(=O)(=O)c2cc(Cl)ccc2Cl)CC1)Nc1ccc2c(c1)OCCO2	54*	11	-8	2.2*	-123	0.5
CCN(CC)c1cccc(OCC(=O)N(C)CCC#N)c1	-11	-5	2	1.1	-7	1.1
CCC(Oc1ccccc1)C(=O)N1CCN(CC)CC1 (stereo not drawn)	-1	/	1	1	3	1
CCn1c(SCC(=O)N2CCc3ccccc32)nnc1-c1ccncc1	63*	-2	-5	0.9	14	0.4
COc1ccc(C(=O)N(C(C)C)C(C)C)c(OC)c1	4	/	1	0.9	10	1
Cc1ccc(CSc2nnc(Nc3ccc(C)cc3)s2)cc1	10	/	-5	0.8	25	0.9
CC1=CC(C)(C)N(C(=O)CN2C(=O)c3ccccc3C2=O)c2ccccc21	30	42	11	0.1	87*	0.7
SMILES	CYP2C19 inhib	tolC growth inh	E coli WT exp	CYP2C9 act	CYP2C9 inhib	CYP2C19 activ
COc1cccc(C(=O)Nc2cccc(-c3nnc(-c4ccco4)o3)c2)c1	77*	/	0	0.3	70*	0.2
CC(C)(Oc1ccc(Cl)cc1)C(=O)Nc1cccnc1	52*	10	2	0.7	25	0.5
CNS(=O)(=O)c1cccc(C(=O)OCC(=O)c2cc(C)n(-c3ccc4c(c3)OCO4)c2C)c1	62*	13	-3	0.3	68*	0.4
COc1ccc(/C=C/C(=O)c2ccc(NC(=O)c3cccs3)cc2)cc1OC	34	/	-25	0.3	72*	0.7
CCOC(=O)C(NC(C)=O)(Nc1ccc(S(=O)(=O)Nc2cc(C)nc(C)n2)cc1)C(F)(F)F (stereo not drawn)	4	-7	6	0.9	12	1
O=C(Nc1nc(-c2cccs2)cs1)c1ccc(S(=O)(=O)N2CCCCC2)cc1	39	30	-8	0.4	60*	0.6
O=C(NCCNC(=O)C1CC2CCC1C2)C1CC2CCC1C2 (stereo not drawn)	0	-9	-4	1.1	-8	1
COc1ccc2nc(NC(=O)CCc3nc(-c4ccccc4F)no3)sc2c1	27	-27	-8	0.5	48	0.7
Cc1sc2nc(SCC(=O)NCc3ccco3)[nH]c(=O)c2c1C	-17	7	-4	0.7	33	1.2
c1ccc(Cn2nnnc2C(c2ccccc2)N2CCN(c3nc4ccccc4s3)CC2)cc1 (stereo not drawn)	58*	15	-11	0.4	65*	0.4
CCCCC(=O)N(c1ccc(C)c(C)c1)C1C=CS(=O)(=O)C1 (stereo not drawn)	27	-11	14	0.7	29	0.7
c1ccc(-c2cnc(CSc3nnc4ccccn34)o2)cc1	70*	3	7	0.7	31	0.3
Cc1cc(O)ccc1Nc1nc2ccccc2nc1Nc1ccc(O)cc1C	87*	12	3	0	96*	0.1
Cc1ccc(SCC(=O)Nc2cccc(C(=O)NC(C)(C)C)c2)cc1	27	/	11	0.4	58*	0.7
CCCCCCn1c(NCC)nc2c1c(=O)n(C)c(=O)n2C	16	9	-11	2.8*	-175	0.8
Cn1c(=O)[nH]c(=O)c2c1nc(SCC(=O)O)n2CCc1ccccc1	-3	-12	0	1	2	1
Cc1nnc(NC(=O)CSc2cn(Cc3ccccc3)c3ccccc23)s1	-1	-7	-1	1.1	-9	1
COc1ccc(/C=C2\CCCC(C(=O)C(F)(F)F)=C2O)cc1	-14	/	-4	0.2	82*	1.1
COc1cccc(CNC(=O)C2(C)Oc3ccccc3NC2=O)c1 (stereo not drawn)	72*	/	-2	0.1	92*	0.3
Cc1ccc(O)c(-c2cc(C(F)(F)C(F)F)[nH]n2)c1	84*	37	34	0.2	83*	0.2
Cc1nn(-c2ccccc2)c(Cl)c1C(=O)Nc1nnc(C2CCCC2)s1	44	100*	-22	0.1	94*	0.6
O=C(Cc1ccccc1)N/N=C/c1ccc(OCC(=O)Nc2ccccc2)cc1	-6	/	-2	0.9	9	1.1

Compound activity (PubChem BioAssay)
